From PubChem BioAssay
Only some compounds are listed: those with a hit (about 4.3% of all), similar ones and a draw of the others.
OX1R antag-1: OX1R (human) antagonism; O43613; OX1R-expressing cells, FRET antagonist read-out; inhibition, % at 6.6 µM; 330,000 compounds, 1.8% hits; AID 485270; in the data active = inhibition mostly above about 38%, no sharp cut-off; inactive = mostly below about 40%;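 also: 0% = agonist challenge alone and 100% = reference antagonist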
TAAR1 antagonist: antagonists of human TAAR1. AID 624466. Q96RJ0. 360,000 compounds, 1.5% hits. inhibition, % at 3 µM. CHO RD-HGA16 TAAR1, Fluo-8 calcium fluorescence, antagonist;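 active = inhibition above a per-plate cutoff, the mean inhibition of test compounds on that plate plus 3 SD, cut at about 49% in these data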;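 also: 0% = DMSO plus EC80 beta-PEA response and 100% = DMSO alone without agonist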
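Material: RD-HGA16 CHO cells with stable hTAAR1 and Gα16; Dosing: single nominal final test compound concentration of 3 µM; Schedule: seeding 17-24 h prior, 75-min 37 °C, 30-min RT dye loading; Detection: kinetic Fluo-8 calcium fluorescence measurement; Measure: % inhibition from peak post-agonist over basal fluorescence ratio; Benchmarks: vehicle and agonist controls.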
CHO parental Ca: counter-screen: ATP calcium response change in parental CHO cells; parental CHO-K1, ATP-induced calcium, Fluo-8 fluorescence; inhibition, % at 5.6 µM; 330,000 compounds, 0.63% hits;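 active = inhibition above that plate's mean sample inhibition plus 3 SD, cut at about 26% in these data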;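 also: 0% = ATP-challenged DMSO wells and 100% = DMSO wells without ATP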
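Material – parental CHO cells · Reagent – ATP stimulus · Compound – single nominal dose of 5.6 µM per compound · Detection – Fluo-8 fluorescence · Read-out basis – percent inhibition of calcium signal · Controls – ATP-challenged DMSO wells low, unchallenged DMSO wells high · Repeats – no replicates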
OX1R antag-2: blocks the human orexin 1 receptor; O43613; CHO/OX1R cells, Fluo-8 calcium fluorescence, orexin A; inhibition, % at 5 µM; 330,000 compounds, 0.43% hits;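 active = inhibition above its plate's threshold, mean inhibition of all tested compounds on the plate plus 3 SD, cut at about 37% in these data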;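 also: 0% = orexin A challenge wells and 100% = SB-334867-A antagonist wells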
TAAR1 agonist: human TAAR1 agonism; AID 624467; 360,000 compounds, 0.99% hits; Q96RJ0; activation, % at 3 µM; CHO RD-HGA16 TAAR1, Fluo-8 calcium fluorescence; vehicle wells 0%, saturating PEA agonist 100%;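 active = activation above the mean activation of all test compounds in the run plus 3 SD, cut at about 38% in these data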
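System: CHO-derived RD-HGA16 cells with stable Gα16 and human TAAR1. Times: 17-24 h plating, Fluo-8 75 min 37 °C, 30 min RT. Measured by: calcium-sensitive Fluo-8 signal, excitation 470-495, emission 515-575 nm. Read-out basis: % activation relative to PEA EC100 response. Control set: DMSO and PEA EC100. Repeats: no replicates (n 1).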
GalR3 antagonist: antagonists of human GalR3; O60755; HEK293 GalR3-CNG cAMP membrane potential fluorescence; galR3 body fused to GalR1 C-terminus; inhibition, % at 3 µM; 360,000 compounds, 0.44% hits;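 active = inhibition above the screen-wide average plus 3 SD, cut at about 13% in these data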;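 also: forskolin and galanin both at EC90 stimulate the cells; cAMP rise reported by CNG channel membrane potential dye signal; 0% = forskolin plus galanin with DMSO and 100% = forskolin alone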
Target sequence (O60755 1-299 limits assumed): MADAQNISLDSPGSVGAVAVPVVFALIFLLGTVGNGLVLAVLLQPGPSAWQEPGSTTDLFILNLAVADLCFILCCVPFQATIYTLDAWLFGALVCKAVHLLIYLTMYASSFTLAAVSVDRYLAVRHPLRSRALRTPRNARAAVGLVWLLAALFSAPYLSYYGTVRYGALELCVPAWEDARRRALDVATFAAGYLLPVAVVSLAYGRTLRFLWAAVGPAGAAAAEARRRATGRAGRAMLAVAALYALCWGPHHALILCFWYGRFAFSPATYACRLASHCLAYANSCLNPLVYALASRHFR
OX1R Fluo8 conf: confirmation of human orexin 1 receptor antagonists. shares compounds with OX1R antag-2. CHO/OX1R cells, orexin A calcium Fluo-8 fluorescence. inhibition, % at 5 µM. 1,100 compounds, 38% hits. AID 492963; in the data active = inhibition above about 29%;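 also: 0% = agonist challenge alone and 100% = reference antagonist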
CHO Ca counter: signal in parental CHO cells, OX1R antagonist counter-screen. shares compounds with OX1R antag-2. 1,100 compounds, 9.3% hits. inhibition, % at 5.6 µM. parental CHO-K1, ATP-induced calcium, Fluo-8 fluorescence;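 active = inhibition above a per-plate limit, the mean inhibition of that plate's test compounds plus 3 SD, cut at about 25% in these data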;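 also: 0% = ATP challenge with DMSO and 100% = DMSO without ATP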
OX1R HTRF confirm: confirmation of human orexin 1 receptor antagonists, HTRF format | inhibition, % at 6.6 µM | AID 492964 | shares compounds with OX1R antag-1 | OX1R-expressing cells, HTRF antagonist assay | 1,800 compounds, 49% hits; in the data active = inhibition above about 55%;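 also: CHO cells expressing OX1R stimulated with orexin A at about EC80; 0% = agonist challenge alone and 100% = reference antagonist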
CHO-K1 HTRF: signal in parental CHO-K1 cells, OX1R antagonist counter-screen; shares compounds with OX1R antag-1; 1,800 compounds, 48% hits; HTRF counterscreen; inhibition, % at 6.6 µM; in the data active = inhibition above about 17%;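 also: 0% = agonist challenge with vehicle and 100% = vehicle alone without agonist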
* marks the source's active call; other numbers are inactive results; / = not tested or not shown.

SMILES | OX1R antag-1 | TAAR1 antagonist | CHO parental Ca | OX1R antag-2 | TAAR1 agonist | GalR3 antagonist | OX1R Fluo8 conf | CHO Ca counter | OX1R HTRF confirm | CHO-K1 HTRF
CCC(C(=O)NC1CCCC1)N(C(=O)Cn1nnc(-c2ccc(C)o2)n1)c1cccc(OC)c1 (stereo not drawn) | 17 | -12 | -22 | -23 | -1 | -9 | / | / | / | /
Cc1cc(N/N=C/c2ccccc2O)nc(-c2ccccc2O)n1 | 90* | 37 | 25 | 54* | 16 | -12 | 9 | 1 | 22 | 5
Cc1ccc(OC(C)C(=O)N2CCN(c3ccccn3)CC2)cc1 (stereo not drawn) | / | -2 | / | / | 5 | -2 | / | / | / | /
O=[N+]([O-])c1ccc(Sc2cccc[n+]2[O-])c2nonc12 | / | 41 | / | / | 25 | -6 | / | / | / | /
CCn1c(Cn2nnc(-c3ccccc3)n2)nnc1SCC(=O)Nc1ccccc1 | 50* | 10 | -17 | 44 | 1 | 0 | 24 | -2 | 56* | 6
Cc1ccc(NC(=O)Nc2nnc(-c3ccncc3)s2)cc1C | 41* | 29 | -1 | 25 | 12 | -9 | 16 | 13 | 48 | 10
Cc1ccc(S(=O)(=O)N2[C@@H](c3cccc(Cl)c3)C(C(=O)O)=CC[C@H]2c2ccc(C(C)C)cc2)cc1 | 70* | 46 | 10 | 36 | 11 | -4 | 24 | 0 | 77* | 7
Cc1cc(C(=O)CN2C(=O)NC3(CCCc4sccc43)C2=O)c(C)n1-c1ccccc1 (stereo not drawn) | 85* | -29 | -10 | 38* | 2 | -6 | 35* | -10 | 80* | -3
Cc1cccc2sc(NC(=O)CCNS(=O)(=O)c3cccs3)nc12 | 39 | 30 | 20 | 31 | 18 | -4 | 17 | 4 | / | /
Cc1cc2ccccn2c1C(=O)c1ccc(Cl)cc1 | 20 | -2 | -37 | -17 | 2 | -9 | / | / | / | /
O=C(O)c1c2c(nc3ccccc13)/C(=C/c1cccc([N+](=O)[O-])c1)CCC2 | 36 | -26 | 2 | -7 | 0 | -5 | / | / | / | /
Cc1[nH]c(=O)nc(NN=Cc2ccc(Cl)cc2)c1C(=O)Nc1ccc(Cl)cc1 | / | -17 | / | / | 0 | -2 | / | / | / | /
CCSC1=C(C#N)C(c2ccccc2Cl)C(C(=O)c2cccs2)C(O)(C(F)(F)F)N1 (stereo not drawn) | 95* | -11 | -6 | 95* | 0 | -2 | 77* | -13 | 89* | 0
C=CCn1c2ccccc2c(=O)c2cc(C#Cc3cc(OC)cc(OC)c3)ccc21 | 47* | 35 | -15 | 69* | 9 | 4 | 45* | -16 | 66* | 20*
CCCn1c2ccccc2c2nc3ccccc3nc21 | 72 | 8 | -29 | 28 | 3 | -5 | 12 | -14 | / | /
CC(=O)c1cccc(NC(=O)Nc2ccc3c(c2)OCO3)c1 | / | 20 | / | / | 5 | 0 | / | / | / | /
CCc1sc(C(=O)Nc2ccc3nc(C)sc3c2)cc1C | 81* | -1 | -23 | 65* | 2 | 2 | 53* | -21 | 90* | 16
O=C(C1CCCN(S(=O)(=O)c2cccc3nsnc23)C1)N1CCc2ccccc21 (stereo not drawn) | 103* | 25 | 5 | 27 | 5 | 0 | -7 | -13 | 25 | 10
COc1ccc(/C=C/c2nc(N)nc(-c3ccccc3O)n2)cc1OC | 87* | 38 | -2 | 63* | 21 | -5 | 70* | -7 | 92* | 6
O=C(CSc1nc2nn(-c3ccccc3)c(=O)c-2c2n1CCCCC2)Nc1ccccc1[N+](=O)[O-] | / | -8 | / | / | 1 | 0 | / | / | / | /
